{"source": "ChEMBL document CHEMBL1153963", "about": "“Phenanthrene-based tylophorine-1 (PBT-1) inhibits lung cancer cell growth through the Akt and NF-kappaB pathways” (J Med Chem, 2009)", "key": {"[1]": {"system": "CL1-0", "experiment": "Decrease in IkappaB protein level in TNF-alpha-stimulated human CL1-0 cells by Western blot", "assay_type": "functional, cell-based", "how_it_was_run": "(§1)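 CL1-0 cells serum-starved overnight, pretreated with various drug concentrations, then stimulated with TNF-α for 4 h. Lysates (50 µg) resolved by 10% SDS-PAGE, blotted, probed with specific antibodies in TBS pH 7.5/0.05% Tween 20/5% milk, HRP secondaries, chemiluminescent film detection; a representative blot shown.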"}, "[2]": {"biological_target": "T1, Inhibitor of nuclear factor kappa-B kinase subunit alpha (Homo sapiens) (UniProt O15111)", "T1 sequence (whole entry)": "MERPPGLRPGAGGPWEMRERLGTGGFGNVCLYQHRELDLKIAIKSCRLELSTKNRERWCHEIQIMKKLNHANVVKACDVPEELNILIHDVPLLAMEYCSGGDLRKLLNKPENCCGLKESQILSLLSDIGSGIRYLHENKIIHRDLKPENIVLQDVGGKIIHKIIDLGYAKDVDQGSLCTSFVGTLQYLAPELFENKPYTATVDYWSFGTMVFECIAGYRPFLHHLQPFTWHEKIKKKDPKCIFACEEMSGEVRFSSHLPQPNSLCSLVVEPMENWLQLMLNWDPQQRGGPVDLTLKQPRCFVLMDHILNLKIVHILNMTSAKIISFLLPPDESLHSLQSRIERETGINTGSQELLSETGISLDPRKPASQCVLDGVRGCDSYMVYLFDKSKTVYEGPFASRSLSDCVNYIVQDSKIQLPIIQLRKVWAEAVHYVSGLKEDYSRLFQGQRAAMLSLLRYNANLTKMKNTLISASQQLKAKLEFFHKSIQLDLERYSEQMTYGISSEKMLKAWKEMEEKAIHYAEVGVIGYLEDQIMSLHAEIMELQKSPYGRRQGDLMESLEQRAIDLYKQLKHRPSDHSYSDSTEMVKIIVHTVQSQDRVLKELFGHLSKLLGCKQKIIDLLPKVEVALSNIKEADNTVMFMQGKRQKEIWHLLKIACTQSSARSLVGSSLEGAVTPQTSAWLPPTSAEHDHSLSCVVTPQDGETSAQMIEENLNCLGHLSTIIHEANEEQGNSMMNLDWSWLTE", "experiment": "Increase in IKKalpha activity in TNF-alpha-stimulated human CL1-0 cells by Western blot", "assay_type": "cell-based", "how_it_was_run": "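CL1-0 (and A549) cells serum-starved overnight, pretreated at various concentrations, then TNF-α stimulated for 4 h; extracts immunoblotted for p-Akt, Akt, IKKα, p-IKKα/β; representative blot shown.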"}, "[3]": {"biological_target": "T2, Inhibitor of nuclear factor kappa-B kinase subunit beta (Homo sapiens) (UniProt O14920)", "T2 sequence (whole entry)": "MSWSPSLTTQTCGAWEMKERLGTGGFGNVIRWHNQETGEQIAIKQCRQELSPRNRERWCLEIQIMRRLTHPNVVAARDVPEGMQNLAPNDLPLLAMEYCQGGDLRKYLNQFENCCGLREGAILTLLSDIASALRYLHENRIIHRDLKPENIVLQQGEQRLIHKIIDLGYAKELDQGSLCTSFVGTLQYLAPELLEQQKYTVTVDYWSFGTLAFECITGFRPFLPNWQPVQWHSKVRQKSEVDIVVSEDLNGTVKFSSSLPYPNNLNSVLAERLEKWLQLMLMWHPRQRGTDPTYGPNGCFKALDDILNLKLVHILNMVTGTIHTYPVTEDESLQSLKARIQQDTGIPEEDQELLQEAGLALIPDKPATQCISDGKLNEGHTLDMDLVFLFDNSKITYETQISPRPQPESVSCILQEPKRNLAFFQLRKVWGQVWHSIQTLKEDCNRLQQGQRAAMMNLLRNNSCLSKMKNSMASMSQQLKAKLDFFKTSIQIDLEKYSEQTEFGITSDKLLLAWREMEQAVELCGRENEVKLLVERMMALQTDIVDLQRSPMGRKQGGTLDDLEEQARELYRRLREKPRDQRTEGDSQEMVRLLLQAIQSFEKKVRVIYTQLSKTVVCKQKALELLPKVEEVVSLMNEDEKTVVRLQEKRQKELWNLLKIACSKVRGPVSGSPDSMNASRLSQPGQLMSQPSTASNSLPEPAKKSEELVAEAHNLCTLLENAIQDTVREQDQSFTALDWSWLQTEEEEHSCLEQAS", "experiment": "Effect on IKK-beta activity in TNF-alpha-stimulated human CL1-0 cells by Western blot", "assay_type": "cell-based", "how_it_was_run": "as §1"}, "[4]": {"system": "CL1-0", "experiment": "Suppression of colony formation of human CL1-0 cells assessed as reduction of cell colonies after 10 to 14 days", "assay_type": "functional, cell-based"}, "[5]": {"system": "CL1-0", "experiment": "Growth inhibition of human CL1-0 cells at >0.25 ug/mL", "assay_type": "functional, cell-based"}, "[6]": {"experiment": "Cell cycle arrest in human CL1-0 cells assessed as decrease in accumulation at G0/G1 phase by flow cytometry", "assay_type": "functional, cell-based", "settings": "TDE = time-dependent effect", "how_it_was_run": "(§2)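 CL1-0 cells seeded at 2×10^5 per 60 mm dish, incubated 24 h, then exposed to various drug concentrations for 2, 6, 12, 16 or 24 h. Harvested cells fixed in cold 70% ethanol at 4 °C for 16 h, treated with RNase A (20 µg/mL, 37 °C, 30 min), stained with propidium iodide (50 µg/mL, 4 °C, 30 min), analysed at once by flow cytometry for phase distribution.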"}, "[7]": {"experiment": "Cell cycle arrest in human CL1-0 cells assessed as accumulation at G0/G1 phase after 24 hrs by flow cytometry", "assay_type": "functional, cell-based", "how_it_was_run": "as §2"}, "[8]": {"experiment": "Cell cycle arrest in human CL1-0 cells assessed as accumulation at S phase after 6 hrs by flow cytometry", "assay_type": "functional, cell-based", "how_it_was_run": "as §2"}, "[9]": {"experiment": "Cell cycle arrest in human CL1-0 cells assessed as accumulation at S phase after 16 hrs by flow cytometry", "assay_type": "functional, cell-based", "how_it_was_run": "as §2"}, "[10]": {"experiment": "Cell cycle arrest in human CL1-0 cells assessed as accumulation at S phase after 24 hrs by flow cytometry", "assay_type": "functional, cell-based", "how_it_was_run": "as §2"}, "[11]": {"experiment": "Cell cycle arrest in human CL1-0 cells assessed as accumulation at G2/M phase after 12 hrs by flow cytometry", "assay_type": "functional, cell-based", "how_it_was_run": "as §2"}, "[12]": {"experiment": "Cell cycle arrest in human CL1-0 cells assessed as accumulation at G2/M phase after 16 hrs by flow cytometry", "assay_type": "functional, cell-based", "how_it_was_run": "as §2"}, "[13]": {"experiment": "Cell cycle arrest in human CL1-0 cells assessed as accumulation at G2/M phase after 24 hrs by flow cytometry", "assay_type": "functional, cell-based", "how_it_was_run": "as §2"}, "[14]": {"system": "CL1-0", "experiment": "Induction of cyclin D1 protein accumulation in human CL1-0 cells at 0.5 ug/mL after 24 hrs by Western blot", "assay_type": "functional, cell-based", "how_it_was_run": "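CL1-0 cells exposed to rising concentrations for 24 h, or to 0.5 µg/mL over a time course; 50 µg lysate resolved by 10% SDS-PAGE, blotted, probed with cyclin/CDK-inhibitor antibodies in TBS-Tween/5% milk, HRP secondary, chemiluminescent film detection.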"}, "[15]": {"system": "CL1-0", "experiment": "Increase in IkappaB protein level in human CL1-0 cells by Western blot", "assay_type": "functional, cell-based", "how_it_was_run": "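Western blot of CL1-0 cells after 24 h at increasing concentrations; probed for p-Akt, Akt and IκB; 50 µg lysate on 10% SDS-PAGE, HRP secondary, chemiluminescence on film.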"}}, "note": "Calls of active or inactive are those of the source. The rule behind the calls is not given here.", "data": [{"smiles": "COc1ccc2c(CN3CCC(CO)CC3)cc3cc4c(cc3c2c1)OCO4", "values": [{"measurement": "Activity", "setting": "[1]", "result": "Active"}, {"measurement": "Activity", "setting": "[2]", "result": "Active"}, {"measurement": "Activity", "setting": "[3]", "result": "inactive"}, {"measurement": "Activity", "setting": "[4]", "result": "Dose-dependent effect"}, {"measurement": "Activity", "setting": "[5]", "result": "Active"}, {"measurement": "Activity", "setting": "[6]", "result": "tde"}, {"measurement": "Activity", "setting": "[7]", "result": 16.6, "unit": "%"}, {"measurement": "Activity", "setting": "[8]", "result": 15.8, "unit": "%"}, {"measurement": "Activity", "setting": "[9]", "result": 34.1, "unit": "%"}, {"measurement": "Activity", "setting": "[10]", "result": 43.8, "unit": "%"}, {"measurement": "Activity", "setting": "[11]", "result": 27, "unit": "%"}, {"measurement": "Activity", "setting": "[12]", "result": 33.6, "unit": "%"}, {"measurement": "Activity", "setting": "[13]", "result": 20.9, "unit": "%"}, {"measurement": "Activity", "setting": "[14]", "result": "Active"}, {"measurement": "Activity", "setting": "[15]", "result": "Dose-dependent effect"}]}]}
